In ChEMBL document CHEMBL1149307, “Potent and selective farnesyl transferase inhibitors” (J Med Chem, 2004):

Experiments:
[1] = Inhibition of Sprague-Dawley rat brain GGTI by continuous fluorescence assay
Outline: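 GGT-I source: rat brain cytosol (male Sprague–Dawley, 100 000g supernatant). Buffer: 50 mM Tris-HCl pH 7.5, 5 mM MgCl2, 10 μM ZnCl2, 5 mM DTT, 0.01% dodecyl maltoside, 5.4 mg/mL protein, 4 μM dansyl-GCVLL, 10 μM GGPP. Incubated at 25 °C; fluorescence followed for 10 min at ex 340/em 505 nm. IC50 taken from sigmoid fit of rate against inhibitor concentration.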

[2] = Inhibition of Sprague-Dawley rat brain FTase by continuous fluorescence assay
Outline: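 Enzyme source: cytosolic fraction (100 000g supernatant) of brains from male Sprague–Dawley rats aged 9–10 weeks, kept at -80 °C. Reaction: 50 mM Tris-HCl pH 7.5, 5 mM MgCl2, 10 μM ZnCl2, 5 mM DTT, 0.01% n-dodecyl-β-D-maltoside, 5.4 mg/mL cytosolic protein, 1.3 μM dansyl-CVIM, 25 μM FPP. Run at 25 °C, fluorescence (ex 340/em 505 nm) recorded 10 min. IC50 obtained by fitting ΔF/Δt versus inhibitor concentration.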

[3] = tested on: L1210; assay: Growth inhibition of mouse L1210 cells by MTT assay after 72 hrs; format: functional, cell-based; conditions: L1210, 72 h
Outline: (§1)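 Cells (H-Ras-transformed NIH3T3 fibroblasts; K-Ras-transformed DLD-1 colon adenocarcinoma; L-1210 leukaemia) grown in RPMI + 10% fetal calf serum. Seeded and allowed to grow 24 h, then exposed to a range of inhibitor concentrations for 72 h, 1% DMSO final. Growth read by colorimetric MTT assay; EC50 derived.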

[4] = tested on: DLD-1; assay: Growth inhibition of human DLD1 cells by MTT assay after 72 hrs; format: functional, cell-based; conditions: DLD-1, 72 h; outline: as §1
[5] = tested on: NIH3T3; assay: Growth inhibition of H-Ras transformed […] cells by MTT assay after 72 hrs; format: functional, cell-based; conditions: Mus musculus, NIH3T3, 72 h; outline: as §1

IC50 [1] [nM]	IC50 [2] [nM]	EC50 [3] [nM]	EC50 [4] [nM]	SMILES	EC50 [5] [nM]
> 2000	32.7			CCC(C)[C@@H](C(=O)OC)N(C(=O)c1ccccc1)C1CCN(Cc2cncn2Cc2ccc(C#N)cc2)CC1 (stereo partly specified)	
12.4	56.2			CC(C)C[C@H](NC(=O)c1ccc(NC(=O)[C@@H](N)CS)cc1-c1ccccc1)C(=O)O	
	600			COC(=O)[C@H](CCSC)N(C(=O)c1ccccc1)C1CCN(Cc2cncn2Cc2ccc(C)cc2)CC1	
	575			COC(=O)[C@H](CCSC)N(C(=O)c1ccccc1)C1CCN(Cc2cncn2Cc2ccc(OC)cc2)CC1	
> 100	72			CSCC[C@H](NC(=O)c1ccc(NC(=O)[C@@H](N)CS)cc1)C(=O)O	
> 5000	34			CSCC[C@H](NC(=O)[C@H](Cc1ccccc1)NC[C@@H](NC[C@@H](N)CS)C(C)C)C(=O)O	

The remaining lines, values behind:

SMILES	IC50 [1] [nM]	IC50 [2] [nM]	EC50 [3] [nM]	EC50 [4] [nM]	EC50 [5] [nM]
CSCC[C@@H](C(=O)O)N(C(=O)c1ccccc1)C1CCN(Cc2cncn2Cc2ccc(C#N)cc2)CC1	> 2000	10			
COC(=O)[C@H](CCSC)N(C(=O)c1ccccc1)C1CCN(Cc2cncn2Cc2ccc(C(F)(F)F)cc2)CC1		43.9			
COC(=O)[C@H](CCSC)N(C(=O)c1ccccc1)C1CCN(C(=O)C(N)CS)CC1 (stereo partly specified)	> 100	22.8	> 10000	18100	
COC(=O)[C@H](CCSC)N(C(=O)c1ccccc1)C1CCN(Cc2cncn2Cc2ccccc2)CC1		397			
COC(=O)[C@H](CCSC)N(Cc1ccccc1)C1CCN(Cc2cncn2Cc2ccc(C#N)cc2)CC1	> 2000	2.35	> 5000	12900	
COC(=O)[C@H](Cc1ccccc1)N(C(=O)c1ccccc1)C1CCN(Cc2cncn2Cc2ccc(C#N)cc2)CC1	> 2000	22			
N#Cc1ccc(Cn2cncc2CN2CCC(N(C(=O)c3ccccc3)[C@@H](Cc3ccccc3)C(=O)O)CC2)cc1	> 2000	54.1			
COC(=O)[C@H](CCSC)N(C(=O)c1ccccc1)C1CCN(Cc2cncn2Cc2ccc(C#N)cc2)CC1	> 2000	4.6	20	9200	1330
